This series deals with Multidrug resistance-associated protein 1 (Homo sapiens, UniProt P33527). Kind of series: Inhibition of MRP1 in human 2008/MRP1 cells assessed as potentiation of doxorubicin-induced cytotoxicity by measuring cell survival at 2 uM after 5 days by MTS assay relative to control. Format: cell-based. As to conditions: 120 h. In outline:
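2008/MRP1 cells (retroviral human MRP1 transfectant; RPMI 1640, 10% FBS) at 4,000 per well, with 100 nM doxorubicin plus crude, unpurified click products in DMSO: 2 µM in the primary screen, 1 µM in the secondary. Incubated 5 days at 37 °C. MTS/PMS added for 2 h at 37 °C, absorbance read at 490 nm. % survival is relative to wells without DOX or product. Run in triplicate, at least three experiments.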
In general terms: Tetrazolium assays rely on reduction of a dye to a coloured formazan, in cell work by metabolically active cells.

This passage reports Survival results from ChEMBL document CHEMBL4257575, “Discovery of Novel Flavonoid Dimers To Reverse Multidrug Resistance Protein 1 (MRP1, ABCC1) Mediated Drug Resistance in Cancers Using a High Throughput Platform with "Click Chemistry"” (J Med Chem, 2018).

Chain of Multidrug resistance-associated protein 1 (P33527 whole entry): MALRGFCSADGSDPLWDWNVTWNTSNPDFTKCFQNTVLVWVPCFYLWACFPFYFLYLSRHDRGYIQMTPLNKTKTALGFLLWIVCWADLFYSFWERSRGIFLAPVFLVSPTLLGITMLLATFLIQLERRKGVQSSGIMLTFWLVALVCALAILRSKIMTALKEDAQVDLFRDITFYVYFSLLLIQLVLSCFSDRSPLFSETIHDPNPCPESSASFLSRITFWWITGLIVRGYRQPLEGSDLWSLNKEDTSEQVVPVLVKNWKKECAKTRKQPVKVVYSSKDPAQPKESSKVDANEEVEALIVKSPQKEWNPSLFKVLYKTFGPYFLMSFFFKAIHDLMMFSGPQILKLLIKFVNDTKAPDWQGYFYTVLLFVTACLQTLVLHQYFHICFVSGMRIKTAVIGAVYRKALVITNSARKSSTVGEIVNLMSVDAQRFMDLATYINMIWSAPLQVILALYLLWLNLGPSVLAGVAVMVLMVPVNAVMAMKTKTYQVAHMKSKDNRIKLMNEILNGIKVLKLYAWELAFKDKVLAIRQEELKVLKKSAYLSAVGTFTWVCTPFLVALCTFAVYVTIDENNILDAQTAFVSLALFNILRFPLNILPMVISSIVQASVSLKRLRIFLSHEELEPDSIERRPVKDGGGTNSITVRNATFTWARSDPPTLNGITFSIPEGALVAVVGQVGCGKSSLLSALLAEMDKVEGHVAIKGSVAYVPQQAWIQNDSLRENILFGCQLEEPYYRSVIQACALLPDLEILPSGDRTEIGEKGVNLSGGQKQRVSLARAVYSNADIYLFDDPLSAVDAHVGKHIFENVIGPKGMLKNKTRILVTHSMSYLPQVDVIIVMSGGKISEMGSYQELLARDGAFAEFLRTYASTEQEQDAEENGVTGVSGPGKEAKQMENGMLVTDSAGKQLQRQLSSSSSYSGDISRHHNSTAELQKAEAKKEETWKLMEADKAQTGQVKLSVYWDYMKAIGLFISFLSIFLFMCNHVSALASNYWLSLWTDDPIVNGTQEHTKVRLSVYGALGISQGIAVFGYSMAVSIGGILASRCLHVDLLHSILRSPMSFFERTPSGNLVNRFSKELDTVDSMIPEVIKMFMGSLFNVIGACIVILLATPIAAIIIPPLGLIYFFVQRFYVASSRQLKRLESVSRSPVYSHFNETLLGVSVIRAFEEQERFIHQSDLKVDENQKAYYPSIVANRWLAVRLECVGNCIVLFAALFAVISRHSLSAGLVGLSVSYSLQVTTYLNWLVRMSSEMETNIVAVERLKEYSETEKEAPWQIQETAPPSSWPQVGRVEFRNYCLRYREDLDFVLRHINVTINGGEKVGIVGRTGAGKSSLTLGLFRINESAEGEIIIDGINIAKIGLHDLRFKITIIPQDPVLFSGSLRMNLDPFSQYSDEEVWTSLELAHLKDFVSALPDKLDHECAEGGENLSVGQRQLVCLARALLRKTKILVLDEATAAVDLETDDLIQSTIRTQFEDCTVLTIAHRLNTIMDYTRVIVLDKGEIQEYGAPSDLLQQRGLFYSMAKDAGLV

For `Cc1ccc2oc(-c3ccc(OCCOCCOCCn4cc(CN5CCN(Cc6cn(CCOCCOCCOc7ccc(-c8cc(=O)c9cc(C)ccc9o8)cc7)nn6)CC5)nn4)cc3)cc(=O)c2c1`, the Survival was 103%.

As for `O=C(/C=C/c1ccc(OCCCCc2cn(CCOCCOc3ccc(-c4cc(=O)c5cc(F)ccc5o4)cc3)nn2)cc1)c1ccc(F)cc1O`, the Survival turned out to be 70%.

Turning to `COc1cccc(COc2c(-c3ccc(OCCOCCn4cc(CN5CCN(Cc6cn(CCOCCOc7ccc(-c8oc9ccccc9c(=O)c8OCc8cccc(OC)c8)cc7)nn6)CC5)nn4)cc3)oc3ccccc3c2=O)c1`, the Survival worked out at 85%.

As to `O=c1c(OCc2ccccc2)c(-c2ccc(OCCOCCn3cc(-c4ccc(-c5cn(CCOCCOc6ccc(-c7oc8ccccc8c(=O)c7OCc7ccccc7)cc6)nn5)cc4)nn3)cc2)oc2ccccc12`, the Survival was found to be 82%.

On to `O=C(/C=C/c1ccc(OCCCCc2cn(CCOCCOc3ccc(-c4oc5ccccc5c(=O)c4OCc4ccccc4)cc3)nn2)cc1)c1ccccc1O`, for which the Survival is listed as 72%.

With `O=Cc1ccc(OCCCCc2cn(CCOCCOc3ccc4c(=O)cc(-c5ccccc5)oc4c3)nn2)cc1`, the Survival is reported as 82%.

Regarding `O=c1cc(-c2ccc(OCCCc3cn(CCOCCOCCOc4ccc(-c5cc(=O)c6cc(F)ccc6o5)cc4)nn3)cc2)oc2ccc(F)cc12`, the Survival was 76%.

Consider `O=c1cc(-c2ccccc2)oc2cc(OCCOCc3cn(CCOCCOc4ccc(-c5cc(=O)c6cc(F)ccc6o5)cc4)nn3)ccc12`, for which the Survival was determined as 54%.

Turning to `O=c1c(OCc2ccccc2)c(-c2ccc(OCCOCCn3cc(CN(Cc4ccccc4)Cc4cn(CCOCCOc5ccc(-c6oc7ccccc7c(=O)c6OCc6ccccc6)cc5)nn4)nn3)cc2)oc2ccccc12`, the Survival was 62%.

Turning to `CCc1ccc(O)c(C(=O)/C=C/c2ccc(OCCCCc3cn(CCOCCOc4ccc(-c5cc(=O)c6cc(F)ccc6o5)cc4)nn3)cc2)c1`, the Survival amounted to 80%.

Consider `COc1cccc(COc2c(-c3ccc(OCCOCCn4cc(CCN5C(=O)c6ccccc6C5=O)nn4)cc3)oc3ccccc3c2=O)c1`, for which the Survival turned out to be 75%.

Consider `[N-]=[N+]=NCCOCCOCCOc1ccc2c(=O)cc(-c3ccccc3)oc2c1`, for which the Survival was found to be 90%.

As to `O=c1cc(-c2ccccc2)oc2cc(OCCOCCOCCn3cc(CN(Cc4ccccc4)Cc4cn(CCOCCOCCOc5ccc6c(=O)cc(-c7ccccc7)oc6c5)nn4)nn3)ccc12`, the Survival is reported as 74%.

Turning to `O=C(/C=C/c1ccc(OCCCCc2cn(CCOCCOc3ccc(-c4oc5ccccc5c(=O)c4OCc4ccccc4)cc3)nn2)cc1)c1ccc(F)cc1O`, the Survival amounted to 69%.

For `C#CCCCOc1ccc(-c2cc(=O)c3cc(F)ccc3o2)cc1`, the Survival is recorded as 81%.

Take `O=c1cc(-c2ccccc2)oc2cc(OCCOCCn3cc(-c4ccc(-c5cn(CCOCCOc6ccc7oc(-c8ccccc8)cc(=O)c7c6)nn5)cc4)nn3)ccc12`: the Survival is on record as 79%.

As for `C#CCN(CC#C)Cc1ccccc1`, the Survival stood at 81%.

Regarding `O=c1cc(-c2ccc(OCCOCCOCCn3cc(-c4cccc(-c5cn(CCOCCOCCOc6ccc(-c7cc(=O)c8cc(F)ccc8o7)cc6)nn5)c4)nn3)cc2)oc2ccc(F)cc12`, the Survival was determined as 72%.

As to `COc1cccc(COc2c(-c3ccc(OCCOCCn4cc(CCCCOc5ccc(/C=C/C(=O)c6cc(C)ccc6O)cc5)nn4)cc3)oc3ccccc3c2=O)c1`, the Survival came out at 75%.

As for `O=c1cc(-c2ccccc2)oc2cc(OCCCCc3cn(CCOCCOc4ccc5c(=O)cc(-c6ccccc6)oc5c4)nn3)ccc12`, the Survival is 53%.

Turning to `O=c1cc(-c2ccccc2)oc2cc(OCCOCCn3cc(CN(Cc4ccccc4)Cc4cn(CCOCCOc5ccc6oc(-c7ccccc7)cc(=O)c6c5)nn4)nn3)ccc12`, the Survival worked out at 76%.

Consider `Cc1ccc2oc(-c3ccc(OCCCCc4cn(CCOc5cccc6c(=O)cc(-c7ccccc7)oc56)nn4)cc3)cc(=O)c2c1`, for which the Survival is 75%.

`O=Cc1ccc(OCCCCc2cn(CCOCCOCCOc3ccc(-c4cc(=O)c5cc(F)ccc5o4)cc3)nn2)cc1`: the Survival is 74%.

As for `COc1cccc(COc2c(-c3ccc(OCCOCCn4cc(-c5cccc(-c6cn(CCOCCOc7ccc(-c8oc9ccccc9c(=O)c8OCc8cccc(OC)c8)cc7)nn6)c5)nn4)cc3)oc3ccccc3c2=O)c1`, the Survival was 82%.

Turning to `O=Cc1ccc(OCCCCc2cn(CCOCCOc3ccc(-c4oc5ccccc5c(=O)c4OCc4ccccc4)cc3)nn2)cc1`, the Survival was 59%.

As to `Cc1ccc2oc(-c3ccc(OCCOCCOCCn4cc(-c5ccc(-c6cn(CCOCCOCCOc7ccc(-c8cc(=O)c9cc(C)ccc9o8)cc7)nn6)cc5)nn4)cc3)cc(=O)c2c1`, the Survival came to 74%.

`CCc1ccc(O)c(C(=O)/C=C/c2ccc(OCCCCc3cn(CCOCCOCCOc4ccc(-c5cc(=O)c6cc(F)ccc6o5)cc4)nn3)cc2)c1`: the Survival was 67%.

Regarding `COc1cccc(COc2c(-c3ccc(OCCCCc4cn(CCOCCOc5ccc(-c6oc7ccccc7c(=O)c6OCc6cccc(OC)c6)cc5)nn4)cc3)oc3ccccc3c2=O)c1`, the Survival was found to be 57%.

On to `COc1cccc(COc2c(-c3ccc(OCCOCCn4cc(CCCCOc5ccc(-c6cc(=O)c7cc(C)ccc7o6)cc5)nn4)cc3)oc3ccccc3c2=O)c1`, for which the Survival is 78%.

`O=c1cc(-c2ccccc2)oc2cc(OCCn3cc(CN(Cc4ccccc4)Cc4cn(CCOc5ccc6occ(-c7ccccc7)c(=O)c6c5)nn4)nn3)ccc12`: the Survival is given as 96%.

Consider `O=c1cc(-c2ccccc2)oc2cc(OCCN(Cc3ccccc3)Cc3cn(CCOCCOc4cccc(-c5oc6ccccc6c(=O)c5OCc5ccccc5)c4)nn3)ccc12`, for which the Survival is 73%.

On to `COCOc1cc(OCc2ccccc2)c2c(=O)cc(-c3ccc(OCCCc4cn(CCOCCOc5ccc(-c6oc7ccccc7c(=O)c6OCc6cccc(OC)c6)cc5)nn4)cc3)oc2c1`, for which the Survival was determined as 79%.

For `COc1cccc(COc2c(-c3ccc(OCCCCc4cn(CCOCCOc5ccc(-c6cc(=O)c7cc(F)ccc7o6)cc5)nn4)cc3)oc3ccccc3c2=O)c1`, the Survival is given as 65%.

Turning to `O=C(/C=C/c1ccc(OCCCCc2cn(CCOCCOc3cccc(-c4oc5ccccc5c(=O)c4OCc4ccccc4)c3)nn2)cc1)c1ccccc1O`, the Survival is 83%.

Regarding `O=Cc1ccc(OCCCCc2cn(CCOc3cccc4c(=O)cc(-c5ccccc5)oc34)nn2)cc1`, the Survival is reported as 83%.

As for `O=c1cc(-c2ccc(OCCOCCn3cc(CNc4ccccc4)nn3)cc2)oc2ccccc12`, the Survival is recorded as 90%.

Consider `O=c1cc(-c2ccc(OCCCc3cn(CCOCCOc4cccc(-c5oc6ccccc6c(=O)c5OCc5ccccc5)c4)nn3)cc2)oc2ccc(F)cc12`, for which the Survival is reported as 79%.

On to `O=c1cc(-c2ccc(OCCCc3cn(CCOc4cccc5c(=O)cc(-c6ccccc6)oc45)nn3)cc2)oc2ccccc12`, for which the Survival worked out at 69%.

On to `C#CCCCCOc1ccc(/C=C/C(=O)c2cc(C)ccc2O)cc1`, for which the Survival came out at 100%.

Regarding `O=c1[nH]c(-c2ccc(OCCCc3cn(CCOCCOCCOc4ccc(-c5cc(=O)c6ccccc6o5)cc4)nn3)cc2)nc2ccccc12`, the Survival was found to be 76%.

Turning to `[N-]=[N+]=NCCOCCOCCOc1ccc(-c2cc(=O)c3cc(F)ccc3o2)cc1`, the Survival is reported as 85%.

Turning to `O=c1cc(-c2ccccc2)oc2cc(OCCCc3cn(CCOCCOCCOc4ccc5c(=O)cc(-c6ccccc6)oc5c4)nn3)ccc12`, the Survival stood at 57%.

For `O=c1[nH]c(-c2ccc(OCCCc3cn(CCOCCOCCOc4ccc(-c5oc6ccccc6c(=O)c5OCc5ccccc5)cc4)nn3)cc2)nc2ccccc12`, the Survival stood at 68%.

Regarding `O=c1cc(-c2ccc(OCCOCCn3cc(-c4ccc(-c5cn(CCOCCOc6ccc(-c7cc(=O)c8ccccc8o7)cc6)nn5)cc4)nn3)cc2)oc2ccccc12`, the Survival was 81%.

Turning to `Cc1ccc2oc(-c3ccc(OCCOCCOCCn4cc(-c5cccc(-c6cn(CCOCCOCCOc7ccc(-c8cc(=O)c9cc(C)ccc9o8)cc7)nn6)c5)nn4)cc3)cc(=O)c2c1`, the Survival is recorded as 77%.

With `O=Cc1ccc(OCCCCc2cn(CCOCCOCCOc3ccc(-c4cc(=O)c5ccccc5o4)cc3)nn2)cc1`, the Survival came out at 70%.

`O=C(/C=C/c1ccc(OCCCCc2cn(CCOCCOCCOc3ccc(-c4cc(=O)c5ccccc5o4)cc3)nn2)cc1)c1ccccc1O`: the Survival came to 65%.

For the compound `COc1cccc(COc2c(-c3ccc(OCCOCCn4cc(-c5ccc(-c6cn(CCOCCOc7ccc(-c8oc9ccccc9c(=O)c8OCc8cccc(OC)c8)cc7)nn6)cc5)nn4)cc3)oc3ccccc3c2=O)c1`, the Survival is listed as 88%.

`O=c1[nH]c(-c2ccc(OCCCc3cn(CCOCCOc4ccc(-c5cc(=O)c6cc(F)ccc6o5)cc4)nn3)cc2)nc2ccccc12`: the Survival is on record as 76%.

With `O=c1c(OCc2ccccc2)c(-c2cccc(OCCOCCn3cc(CN(Cc4ccccc4)Cc4cn(CCOCCOc5cccc(-c6oc7ccccc7c(=O)c6OCc6ccccc6)c5)nn4)nn3)c2)oc2ccccc12`, the Survival came to 87%.

Regarding `CCc1ccc(O)c(C(=O)/C=C/c2ccc(OCCCCc3cn(CCOCCOCCOc4ccc(-c5cc(=O)c6cc(C)ccc6o5)cc4)nn3)cc2)c1`, the Survival is on record as 63%.

As for `O=c1cc(-c2ccc(OCCCc3cn(CCOCCOc4ccc(-c5oc6ccccc6c(=O)c5OCc5ccccc5)cc4)nn3)cc2)oc2ccccc12`, the Survival is given as 50%.

`O=C(/C=C/c1ccc(OCCCCc2cn(CCOCCOCCOc3ccc(-c4oc5ccccc5c(=O)c4OCc4ccccc4)cc3)nn2)cc1)c1ccccc1O`: the Survival turned out to be 61%.

As for `O=c1cc(-c2ccc(OCCOCCn3cc(CN(Cc4cn(CCOCCOc5ccc(-c6cc(=O)c7cc(F)ccc7o6)cc5)nn4)Cc4cn(CCOCCOc5ccc(-c6cc(=O)c7cc(F)ccc7o6)cc5)nn4)nn3)cc2)oc2ccc(F)cc12`, the Survival was 76%.

In the case of `Cc1ccc2oc(-c3ccc(OCCOCCOCCn4cc(CN(C)CCN(C)Cc5cn(CCOCCOCCOc6ccc(-c7cc(=O)c8cc(C)ccc8o7)cc6)nn5)nn4)cc3)cc(=O)c2c1`, the Survival is on record as 76%.
